Source: PubChem (several laboratories)
MDM2 E3 inh: blocks human Mdm2 ubiquitin ligase activity | Q00987 | cell-based MDM2 ubiquitination luciferase reporter, 2 h; 0 = plate control, 100 = twice control, blank-subtracted | signal enhancement, % at 5 µM | actives 0.11% (n = 210,000);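 active = signal enhancement of 30% or more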;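 note: luminescence tracks abundance of the self-degrading MDM2-luciferase fusion protein; higher signal means inhibition of MDM2 E3 ligase activity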
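Test system: stable mammalian line carrying autodegrading MDM2–luciferase fusion reporter; quantity: 2000 cells in each well; times: 4 h cell settling then 2 h compound exposure, 37 °C; detection: luminescence with SteadyLite reagent, 15 min at room temperature; evaluation: percent signal gain over controls, blank-subtracted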
TbHK1 inh: T. brucei hexokinase 1 inhibition; inhibition, % at 10 µM; recombinant TbHK1, G6PDH-coupled NADH A340; actives 0.11% (n = 220,000);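 active = inhibition of 50% or more in the single-dose primary screen; inactive = inhibition below 50%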
Wee1 degr inh: inhibitors of human Wee1 degradation | P30291 | HeLa Luc-Wee1K328M stability, luciferase luminescence; 100% = proteasome inhibitor MG132 effect | reporter increase, % at 5 µM | actives 1.2% (n = 220,000) | AID 1321;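 active = activation above the mean of all tested compounds plus 3 SD, set per screening run, cut at about 8.8% in these data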;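 note: cells exposed to compound for 20 h before luminescence read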
Hck Nef HTS: inhibitors of human Hck kinase activated by Nef. inhibition, % at 20 µM. Recombinant Hck-YEEI plus Nef, Z-Lyte FRET kinase assay. P08631. actives 0.68% (n = 220,000);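 active = Hck-Nef kinase inhibition above about 50%, limit read from the data; inactive = inhibition below that limit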
14-3-3 Bad PPI: disrupts binding of bovine 14-3-3 zeta to phospho-Bad peptide; P63103; TR-FRET 14-3-3zeta/Dy647-pBad peptide displacement, 1 h; inhibition, % at 21.7 µM; actives 0.71% (n = 220,000);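 active = inhibition above about 70%, limit read from the data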
Target sequence (P63103 whole entry, looked up): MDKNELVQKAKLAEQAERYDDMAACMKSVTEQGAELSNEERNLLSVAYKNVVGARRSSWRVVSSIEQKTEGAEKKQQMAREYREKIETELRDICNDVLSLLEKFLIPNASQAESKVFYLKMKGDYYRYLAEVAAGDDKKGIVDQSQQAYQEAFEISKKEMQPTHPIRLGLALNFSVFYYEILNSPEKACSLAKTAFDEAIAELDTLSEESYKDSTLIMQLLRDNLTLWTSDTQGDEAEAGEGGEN
Wee1 degr conf: confirmation of human Wee1 degradation inhibitors; AID 1410; HeLa Luc-Wee1K328M degradation, luminescence; vehicle 0%, proteasome-blocked wells 100%; activation, % at 5 µM; shares compounds with Wee1 degr inh; actives 4% (n = 1,100); in the data active = activation above about 8.9%
Numbers stand for hits; - = inactive; . = no result shown. Shown are actives, neighbours in structure and some others; about 2.7% of the full set was active somewhere.

SMILES	MDM2 E3 inh	TbHK1 inh	Wee1 degr inh	Hck Nef HTS	14-3-3 Bad PPI	Wee1 degr conf
Cc1cc2oc(=O)cc(CN3CCOCC3)c2cc1C	-	-	-	-	-	.
CN(Cc1cc2ccccc2[nH]c1=O)S(C)(=O)=O	-	-	13	-	-	-
COC(=O)c1ccccc1NC(=O)Cn1c(CCC(=O)O)ccc1-c1cccs1	-	-	17	-	-	-
COc1ccc(-c2n[nH]c(=S)n2/N=C/C=C/c2ccccc2OC)cc1	-	-	11	-	-	-
COc1cc(CN(C2CCCCC2)S(=O)(=O)c2ccc(S(=O)(=O)N(C)C3CCCCC3)cc2)cc(OC)c1OC	-	-	-	-	-	.
CCN(CC)S(=O)(=O)c1cc(C(=O)N(C)CC(=O)Nc2ccc(Cl)cc2)ccc1Cl	-	-	11.8	-	-	-
C/C(=N\NC(=O)c1ccc(Cl)c(S(=O)(=O)Nc2ccccc2Cl)c1)c1ccncc1	-	-	-	-	-	.
COc1ccc(OC)c(NC(=O)C2C3CCC(O3)C2C(=O)O)c1 (stereo not given)	-	-	-	-	-	.
Cc1nc(CSc2nnc3scc(-c4ccc(Cl)cc4)n23)cs1	-	-	-	-	.	.
CCN1CCc2nc(NC(=O)C(c3ccccc3)c3ccccc3)sc2C1	-	-	11.1	-	-	-
CC(=O)Nc1ccc(NC(=O)CSc2ccccn2)cc1	-	-	-	-	-	.
CCCC(O)(CCN1CCOCC1)c1ccc(Br)cc1 (stereo not given)	-	-	-	-	-	.
COc1ccc(CCNC(=O)CSc2ccc(-c3cccs3)nn2)cc1OC	-	-	-	-	-	.
N#CCCn1c(O)c(N=NC(=O)CNC(=O)c2cccs2)c2ccccc21	-	-	15	-	-	-
CN(C)c1nc(N)nc(-c2nc3ccccc3s2)n1	-	-	12	-	-	-
COc1cccc(NC(=O)C2CC(=O)OC23CCOC(C)(C)C3)c1 (stereo not given)	-	-	24	-	-	-
O=C(c1cnccn1)N1CCc2ccccc21	-	-	-	-	-	.
O=C(c1ccc(Cl)cc1)N1CCC(O)(CSc2ccc(Cl)cc2Cl)CC1	-	-	-	-	-	.
Cc1cc(C)nc(N/N=C/c2sccc2C)n1	-	-	-	-	-	.
O=C(Nc1nc2c(s1)CCCC2)c1cc2n(n1)C(C(F)(F)F)CC(C1CC1)N2 (stereo not given)	-	-	15.4	-	-	-
COc1cccc(-c2noc(-c3ccc(Br)o3)n2)c1	-	-	-	-	-	.
CCCCCOC(=O)C1[C@H]2C(=O)N(CCCOC)C[C@]23C=C[C@H]1O3 (stereo not given in full)	-	-	-	-	-	.
O=C(Oc1ccc(=O)n(-c2ccccc2)n1)c1cccc(Cl)c1	-	-	11	-	-	-
COCC1CCN(C(=O)c2cc(COc3ccc4ncccc4c3)on2)CC1	-	-	-	-	-	.
O=C1OCc2cc(NC(=O)C3CCCO3)ccc21 (stereo not given)	-	-	-	-	-	.
SMILES	MDM2 E3 inh	TbHK1 inh	Wee1 degr inh	Hck Nef HTS	14-3-3 Bad PPI	Wee1 degr conf
C=CCCCCCCCC(=O)OC	-	-	-	-	-	.
COc1ccc(Nc2nc(N)nc(CSc3nccn3C)n2)cc1	-	-	12	-	-	-
CCO[C@@H]1OC(C(=O)O)=C[C@H](C2CC2)[C@H]1CCCO	.	-	-	-	-	.
Cc1ccnc(NC(=O)CCCOc2cc(=O)n(C)c3ccccc23)c1	-	-	14	-	-	46
CC(=O)Nc1cccc(-c2csc(Nc3ncccn3)n2)c1	-	-	13	-	-	-
O=C(/C=C/c1ccco1)NCC1COc2ccccc2O1 (stereo not given)	-	-	-	-	-	.
O=C(CCCCn1c(=O)c2ccccc2n(Cc2ccccc2)c1=O)NC1CCN(Cc2ccccc2)CC1	-	-	11	-	-	-
O=C(Nc1nc(-c2ccccn2)cs1)c1ccc2c(c1)OCCO2	-	-	31	-	-	-
Cc1cc(NN)nc2ccc(Cl)cc12	-	-	-	-	-	.
Cc1nc(NC(=O)c2ccc3c(c2)OCO3)ccc1Br	-	-	19	-	-	-
O=C(NC1CCCCC1)N1CCN(CCc2ccccc2)CC1	-	-	-	-	-	.
COc1ccc(/C=N/Nc2nc3ccccc3s2)cc1O	.	-	-	-	-	.
CN(C(=S)NCCN1CCOCC1)C(c1ccccc1)c1ccccc1	-	-	-	-	-	.
O=C(O)c1ccc2nc3c(nc2c1)-c1ccccc1C3=O	-	-	17	-	-	-
O=C(CNC(=O)c1ccco1)N=Nc1c(O)n(CCc2ccccc2)c2ccccc12	-	-	-	-	-	.
O=C(CSc1nc(-c2ccccc2)nc2ccccc12)Nc1cccc(C(=O)O)c1	-	-	-	-	-	.
CC12CCC(=O)N1C(C(=O)OCC(=O)Nc1sccc1C#N)CS2 (stereo not given)	-	-	-	-	-	.
CCOC(=O)c1cnc2ccc(C(=O)OC)cc2c1NCc1ccco1	-	-	-	-	-	.
Fc1ccccc1C1c2cccn2CCN1C(=S)Nc1ccc(Br)cc1 (stereo not given)	-	-	-	-	-	.
C/C(=N\Nc1nc2ccccc2s1)c1cccs1	-	-	-	-	-	.
CCNc1nc(NCC)nc(Oc2ccc(C(=O)OC)cc2)n1	-	-	-	-	-	.
Nc1nc2ccccc2n1C(=O)c1cccs1	-	-	-	-	-	.
CCOC(=O)c1sc2nc(C)cc(-c3ccccc3)c2c1N	-	-	-	-	-	.
COc1ccc(C2CC(c3ccc4ccccc4c3)=NN2C(=O)COC(=O)C2CCC(=O)N2)cc1 (stereo not given)	-	-	14	-	-	-
O=[N+]([O-])c1ccc(Sc2cccc3cccnc23)c([N+](=O)[O-])c1	-	-	15.9	-	-	-
SMILES	MDM2 E3 inh	TbHK1 inh	Wee1 degr inh	Hck Nef HTS	14-3-3 Bad PPI	Wee1 degr conf
O=C(Cn1c(O)c(/C=C2\C=Nc3ccccc32)sc1=O)N1CCOCC1	-	-	-	-	-	.
O=C1NC(=O)c2cc(NC(=O)C3CCCO3)ccc21 (stereo not given)	-	-	15.6	-	-	-
Nc1ccccc1C(=O)N/N=C1/C2CN3CCN(C2)CC1(Cc1ccccc1)C3	-	-	13	-	-	-
C/C(Cc1ccccc1)=N/NC(=O)CNC(=O)C(c1ccccc1)c1ccccc1	-	-	11	-	-	-
CS(=O)(=O)Nc1cccc(C2=NN(S(C)(=O)=O)C(c3ccc4c(c3)OCO4)C2)c1 (stereo not given)	-	-	13	-	-	-
COc1ccccc1N1CCN(CC(O)COc2ccc3c(C)cc(=O)oc3c2)CC1 (stereo not given)	-	-	16.7	-	-	-
